Reference: publication PMC12394898 (Chemical Science, 2025)
Where two headings read alike, the source gives them in different places.

Assays:
[1] = tested on: A-549; experiment: Cytotoxic activity, crystal violet staining; type: cell-based, human; conditions: read-out: IC50 A-549, A-549 cells, 72 hours incubation
[2] = tested on: HT-29; experiment: Cytotoxic activity, crystal violet staining; type: cell-based, human; conditions: read-out: IC50 HT-29, HT-29 cells, 72 hours incubation
[3] = tested on: MCF-7; experiment: Cytotoxic activity, crystal violet staining; type: cell-based, human; conditions: read-out: IC50 MCF-7, MCF-7 cells, 96 hours incubation
[4] = tested on: A2780; experiment: Cytotoxicity on ovarian cancer cell line; type: cell-based, human; conditions: read-out: IC50 A2780
[5] = tested on: organoids from colon cancer tissues (CRC-PDTO1-4); experiment: Patient-Derived Organoid cytotoxicity assay; type: cell-based, human
In short: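 Patient-derived colorectal cancer tumor organoids (3D model) came from the C.R.O. biobank. Oxaliplatin, the standard treatment, served as positive control. Dose-response IC50 values were obtained per organoid line.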

[6] = tested on: organoids from HGSOC tissues (HGSOC-PDTO1-4); experiment: Patient-Derived Organoid cytotoxicity assay; type: cell-based, human
In short: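 Patient-derived high-grade serous ovarian cancer tumor organoids (3D model) came from the C.R.O. biobank. Carboplatin, the standard treatment, served as positive control. Dose-response IC50 values were obtained per organoid line.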

[7] = molecular target: T1, recombinant human TrxR (TrxR1) (Homo sapiens, UniProt Q16881); experiment: Thioredoxin reductase inhibition assay; type: biochemical
T1 sequence (Q16881 1-499 isoform Q16881-5): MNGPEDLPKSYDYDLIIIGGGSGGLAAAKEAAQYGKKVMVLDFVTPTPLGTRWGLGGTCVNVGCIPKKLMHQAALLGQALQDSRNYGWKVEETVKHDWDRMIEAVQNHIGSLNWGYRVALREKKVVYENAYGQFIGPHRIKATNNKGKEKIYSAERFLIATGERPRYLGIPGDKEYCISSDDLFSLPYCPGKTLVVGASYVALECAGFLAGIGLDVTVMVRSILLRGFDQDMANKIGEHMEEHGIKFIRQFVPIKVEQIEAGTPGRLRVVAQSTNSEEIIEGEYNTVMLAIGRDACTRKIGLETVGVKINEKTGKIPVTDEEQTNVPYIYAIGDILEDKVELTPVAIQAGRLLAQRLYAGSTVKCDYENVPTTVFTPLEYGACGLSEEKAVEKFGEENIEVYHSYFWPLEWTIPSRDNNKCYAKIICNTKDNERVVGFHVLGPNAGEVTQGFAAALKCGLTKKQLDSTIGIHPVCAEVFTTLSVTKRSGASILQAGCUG

[8] = Stability in water; type: physicochemical; conditions: 4 mg in DMSO-d6 (0.4 mL) diluted with D2O to 0.5 mL, 48 hours
[9] = tested on: A2780; conditions: read-out: average IC50 in A2780 ovarian cancer cells; literature value; cited from earlier work
[10] = tested on: HT-29; conditions: read-out: average IC50 in HT-29 colon cancer cells; literature value; cited from earlier work
[11] = 50 μM for 96 hours, compared to non-treated controls
[12] = read-out: IC50 CRC-PDTO1, organoid CRC-PDTO1, 96 hours of treatment
[13] = read-out: IC50 CRC-PDTO2, organoid CRC-PDTO2, 96 hours of treatment
[14] = read-out: IC50 CRC-PDTO3, organoid CRC-PDTO3, 96 hours of treatment
[15] = read-out: IC50 CRC-PDTO4, organoid CRC-PDTO4, 96 hours of treatment
[16] = read-out: IC50 HGSOC-PDTO1, organoid HGSOC-PDTO1, 96 hours of treatment
[17] = read-out: IC50 HGSOC-PDTO2, organoid HGSOC-PDTO2, 96 hours of treatment
[18] = read-out: IC50 HGSOC-PDTO3, organoid HGSOC-PDTO3, 96 hours of treatment
[19] = read-out: IC50 HGSOC-PDTO4, organoid HGSOC-PDTO4, 96 hours of treatment

| Molecule | IC50 [1] [µM] | IC50 [2] [µM] | IC50 [3] [µM] | further results |
| --- | --- | --- | --- | --- |
| [Au(ImPyIPr)Se(C6H5)] [1i] | 5.97 ± 0.08 | 12.6 ± 0.8 | 4.3 ± 0.4 |  |
| CC(C)c1cccc(C(C)C)c1N1CCN(c2c(C(C)C)cccc2C(C)C)[C]1=[Au][Se]c1ccccc1 [1b, [Au(SIPr)Se(C6H5)]] | > 100 | > 100 | > 100 |  |
| [Au(IPr)Se(C6H4CF3)] [2a] | 55 ± 10 | 88 ± 8 | 48 ± 5 |  |
| [Au(MonoIPent)Se(C6H5)] [1m] | 0.27 ± 0.03 | 0.35 ± 0.05 | 0.27 ± 0.04 | IC50 [4]: 400 ± 100 nM; brightfield appearance of CRC PDTOs after treatment [5, 11]: visible reductions in organoid size, density, and structural integrity; IC50 [5, 12]: 13 ± 9 µM; IC50 [5, 13]: 6 ± 2 µM; IC50 [5, 14]: 3.4 ± 0.5 µM; IC50 [5, 15]: 9 ± 5 µM; brightfield appearance of HGSOC PDTOs after treatment [6, 11]: visible reductions in organoid size, density, and structural integrity; IC50 [6, 16]: 17 ± 8 µM; IC50 [6, 17]: 4 ± 2 µM; IC50 [6, 18]: 6 ± 2 µM; IC50 [6, 19]: 7 ± 5 µM; IC50 ([7]; read-out: TrxR inhibition average IC50, recombinant human TrxR, 75 min at 37 °C): 180 ± 50 nM; stability in water [8]: No change |
| CCC(CC)c1cccc(C(CC)CC)c1-n1ccn(-c2c(C(CC)CC)cccc2C(CC)CC)[c]1=[Au][Se]c1ccccc1 [1l, [Au(IPent)Se(C6H5)]] | > 100 | > 100 | > 100 |  |
| CC(C)c1cccc(C(C)C)c1-n1ccn(-c2c(C(C)C)cccc2C(C)C)[c]1=[Au][Se]c1ccccc1 [1a, [Au(IPr)Se(C6H5)]] | 4.5 ± 0.9 | 3.1 ± 0.5 | 3.6 ± 0.5 | inhibition of the enzyme (TrxR1) ([7]; highest applied dosage of 100 μM): did not show any inhibition; stability in water [8]: No change |
| N.N.O=C([O-])C1(C(=O)[O-])CCC1.[Pt+2] [Carboplatin, reference compound] |  |  |  | IC50 [6, 16]: 3.5 ± 0.7 µM; IC50 [6, 17]: 3 ± 1 µM; IC50 [6, 18]: > 100 µM; IC50 [6, 19]: > 100 µM; IC50 [9]: 8 µM |
| CC(C)c1cccc(C(C)C)c1-n1ccn(-c2c(C(C)C)cccc2C(C)C)[c]1=[Cu][Se]c1ccccc1 [1p, [Cu(IPr)Se(C6H5)]] | 0.7 ± 0.1 | 1 ± 0.3 | 0.4 ± 0.3 |  |
| [Au(BzIPr)Se(C6H5)] [1f] | 0.32 ± 0.04 | 1.08 ± 0.05 | 1.9 ± 0.4 |  |
| CC(=O)OC[C@H]1O[C@@H]([S-])[C@H](OC(C)=O)[C@@H](OC(C)=O)[C@@H]1OC(C)=O.CCP(CC)CC.[Au+] [Auranofin, reference compound] | 3.7 ± 0.4 | 4.9 ± 0.5 | 1.5 ± 0.2 |  |
| [Au(PPh3)Se(C6H5)] [1o] | 2.9 ± 0.4 | 2.8 ± 0.2 | 1.7 ± 0.08 |  |
| [Au(MeIPr)Se(C6H5)] [1g] | 1.5 ± 0.3 | 2.2 ± 0.5 | 2.4 ± 0.5 |  |
| CC(C)c1cccc(C(C)C)c1-n1ccn(-c2c(C(C)C)cccc2C(C)C)[c]1=[Ag][Se]c1ccccc1 [1q, [Ag(IPr)Se(C6H5)]] | 0.8 ± 0.1 | 1.2 ± 0.3 | 0.9 ± 0.2 |  |
| Cc1c(C)n(-c2c(C(C)C)cccc2C(C)C)[c](=[Au][Se]c2ccccc2)n1-c1c(C(C)C)cccc1C(C)C [1d, [Au(IPr^Me)Se(C6H5)]] | > 100 | > 100 | 6.1 ± 0.3 |  |
| O=C1[O][Pt]2([NH][C@@H]3CCCC[C@H]3[NH]2)[O]C1=O [Oxaliplatin, reference compound] |  |  |  | IC50 [5, 12]: 1.4 ± 0.9 µM; IC50 [5, 13]: 4 ± 1 µM; IC50 [5, 14]: > 100 µM; IC50 [5, 15]: > 100 µM; IC50 [10]: 7 µM |
| [Au(MeIMes)Se(C6H5)] [1h] | 4 ± 0.5 | 4 ± 1 | 3.4 ± 0.6 |  |
| Cc1cc(C)c(N2CCN(c3c(C)cc(C)cc3C)[C]2=[Au][Se]c2ccccc2)c(C)c1 [1k, [Au(SIMes)Se(C6H5)]] | 6.3 ± 0.6 | 9.9 ± 0.3 | 4.4 ± 0.1 |  |
| Cc1cc(C(c2ccccc2)c2ccccc2)c(-n2ccn(-c3c(C(c4ccccc4)c4ccccc4)cc(C)cc3C(c3ccccc3)c3ccccc3)[c]2=[Au][Se]c2ccccc2)c(C(c2ccccc2)c2ccccc2)c1 [1c, [Au(IPr*)Se(C6H5)]] | > 100 | > 100 | > 100 |  |
| N.N.[Cl][Pt][Cl] [Cisplatin, reference compound] | 3 ± 0.4 | 7 ± 0.5 | 5.3 ± 0.8 | IC50 [4]: 1000 nM |
